What all share (format): functional
The test system of assay [1] is Staphylococcus aureus. Put plainly: Antibacterial activity against multidrug-resistant Staphylococcus aureus 3SP/R33 after 18 hrs by phase 2 broth microdilution method. The procedure, abridged:
(§1)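 Phase II narrowed the phase I MIC in Tryptic Soy Broth. Stock was made at twice the phase I MIC, then diluted 10% stepwise with TSB through column 11. Final DMSO was 2.5–1.0%. Positive growth control wells received TSB. Inoculum was prepared as in phase I and plates were incubated 18 h at 35 °C.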
Background: Broth dilution looks for growth in wells or tubes with falling amounts of substance.

Assay [2] deals with Staphylococcus aureus. The experiment in a line: Antibacterial activity against Staphylococcus aureus ATCC 25923 after 18 hrs by phase 2 broth microdilution method. The conditions noted are these: ATCC 25923, 18 h. The procedure, abridged:
as §1

Assay [3] relates to Staphylococcus aureus. Put plainly: Antibacterial activity against multidrug-resistant vancomycin-intermediate Staphylococcus aureus VISA3 after 18 hrs phase 2 by broth microdilution method. The method, boiled down: as §1
For assay [4], the system named is Staphylococcus aureus. Put plainly: Antibacterial activity against multidrug-resistant vancomycin-intermediate Staphylococcus aureus VISA3 after 18 hrs phase 1 by broth microdilution method. The method, boiled down: (§2)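 Phase I: twofold serial dilutions in Tryptic Soy Broth, 96-well plates, concentrations […]. Stocks in DMSO/TSB 1:10 v/v, with final DMSO 5.0–0.01%. Inoculum was set to 0.5 McFarland, then diluted in saline and TSB. Plates ran 18 h at 35 °C. MIC is the lowest concentration without visible growth, in triplicate. Sterility was read at 24 and 48 h. Ampicillin, chloramphenicol and vancomycin were controls.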

For assay [5], the system named is Staphylococcus aureus. The experiment in a line: Antibacterial activity against multidrug-resistant Staphylococcus aureus 3SP/R33 after 18 hrs by phase 1 broth microdilution method. The procedure, abridged: as §2
The test system of assay [6] is Staphylococcus aureus. The experiment in a line: Antibacterial activity against Staphylococcus aureus ATCC 25923 after 18 hrs by phase 1 broth microdilution method. The conditions noted are these: ATCC 25923, 18 h. The procedure, abridged: as §2
In assay [7] the test system is Staphylococcus aureus. The experiment in a line: Antibacterial activity against Staphylococcus aureus ATCC 25923 after 18 hrs by broth microdilution method. The note with it: ATCC 25923, 18 h. The method, boiled down:
(§3)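 Broth microdilution in Tryptic Soy Broth in 96-well plates, with DMSO as solvent at no more than 5% of the total. Inoculum was set to 0.5 McFarland and diluted in saline and TSB. Plates were incubated 18 h at 35 °C. MIC is the lowest concentration without visible growth. The MIC was determined in two phases, the second narrowing the first.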

For assay [8], the system named is Staphylococcus aureus. Put plainly: Antibacterial activity against multidrug-resistant Staphylococcus aureus 3SP/R33 after 18 hrs by broth microdilution method. The procedure, abridged:
as §3

For assay [9], the system named is Staphylococcus aureus. Put plainly: Antibacterial activity against multidrug-resistant vancomycin-intermediate Staphylococcus aureus VISA3 after 18 hrs by broth microdilution method. The procedure, abridged: as §3

Converted amounts (≈) assume the structure as drawn.

The MIC is the least concentration at which growth counts as inhibited. `Cc1ccc(C(=O)N/N=C/c2ccc3c(c2)no[n+]3[O-])cc1`: the MIC came out at 21 µg/mL (≈ 70.9 µM) in the assay on Staphylococcus aureus [1]; 21 µg/mL (≈ 70.9 µM) with Staphylococcus aureus [2]; 21 µg/mL (≈ 70.9 µM) against Staphylococcus aureus [3]; 20 µg/mL (≈ 67.5 µM) in the assay on Staphylococcus aureus [4]; 20 µg/mL (≈ 67.5 µM) with Staphylococcus aureus [5]; 20 µg/mL (≈ 67.5 µM) against Staphylococcus aureus [6].
In the case of `O=C(N/N=C/c1ccc2c(c1)no[n+]2[O-])c1ccc(Br)cc1`, the MIC is 18 µg/mL (≈ 49.8 µM) against Staphylococcus aureus [1]; 18 µg/mL (≈ 49.8 µM) against Staphylococcus aureus [2]; 18 µg/mL (≈ 49.8 µM) with Staphylococcus aureus [3]; 10 µg/mL (≈ 27.7 µM) in the assay on Staphylococcus aureus [4]; 10 µg/mL (≈ 27.7 µM) against Staphylococcus aureus [5]; 10 µg/mL (≈ 27.7 µM) against Staphylococcus aureus [6].
With `O=C(N/N=C/c1ccc2c(c1)no[n+]2[O-])c1ccc(Cl)cc1`, the MIC with Staphylococcus aureus [1] was determined as 15.3 µg/mL (≈ 48.3 µM); with Staphylococcus aureus [2], 15.3 µg/mL (≈ 48.3 µM); in the assay on Staphylococcus aureus [3], 15.3 µg/mL (≈ 48.3 µM); against Staphylococcus aureus [4], 10 µg/mL (≈ 31.6 µM); against Staphylococcus aureus [5] it was 10 µg/mL (≈ 31.6 µM); with Staphylococcus aureus [6], 10 µg/mL (≈ 31.6 µM).
For `CC(=O)c1ccc(C(=O)N/N=C/c2ccc3c(c2)no[n+]3[O-])cc1`, the minimum inhibitory concentration (MIC) against Staphylococcus aureus [1] came out at 21.2 µg/mL (≈ 65.4 µM); against Staphylococcus aureus [2] it was 21.2 µg/mL (≈ 65.4 µM); in the assay with Staphylococcus aureus [3], 21.2 µg/mL (≈ 65.4 µM); in the assay with Staphylococcus aureus [4], 20 µg/mL (≈ 61.7 µM); with Staphylococcus aureus [5], 20 µg/mL (≈ 61.7 µM); against Staphylococcus aureus [6] it was 20 µg/mL (≈ 61.7 µM).
As for `O=C(N/N=C/c1ccc2c(c1)no[n+]2[O-])c1ccccc1`, the MIC was 16.2 µg/mL (≈ 57.4 µM) against Staphylococcus aureus [1]; 16.2 µg/mL (≈ 57.4 µM) against Staphylococcus aureus [2]; 16.2 µg/mL (≈ 57.4 µM) with Staphylococcus aureus [3]; 10 µg/mL (≈ 35.4 µM) with Staphylococcus aureus [4]; 10 µg/mL (≈ 35.4 µM) in the assay with Staphylococcus aureus [5]; 10 µg/mL (≈ 35.4 µM) with Staphylococcus aureus [6].
In the case of `Nc1ccc(C(=O)N/N=C/c2ccc3c(c2)no[n+]3[O-])cc1`, the MIC is 15.3 µg/mL (≈ 51.5 µM) against Staphylococcus aureus [1]; 15.3 µg/mL (≈ 51.5 µM) in the assay with Staphylococcus aureus [2]; 15.3 µg/mL (≈ 51.5 µM) against Staphylococcus aureus [3]; 10 µg/mL (≈ 33.6 µM) in the assay on Staphylococcus aureus [4]; 10 µg/mL (≈ 33.6 µM) with Staphylococcus aureus [5]; 10 µg/mL (≈ 33.6 µM) with Staphylococcus aureus [6].
For `N#Cc1ccc(C(=O)N/N=C/c2ccc3c(c2)no[n+]3[O-])cc1`, the minimum inhibitory concentration (MIC) came out at 26.2 µg/mL (≈ 85.3 µM) with Staphylococcus aureus [1]; 26.2 µg/mL (≈ 85.3 µM) against Staphylococcus aureus [2]; 26.2 µg/mL (≈ 85.3 µM) against Staphylococcus aureus [3]; 20 µg/mL (≈ 65.1 µM) with Staphylococcus aureus [4]; 20 µg/mL (≈ 65.1 µM) against Staphylococcus aureus [5]; 20 µg/mL (≈ 65.1 µM) against Staphylococcus aureus [6].
Regarding `O=C(N/N=C/c1ccc2c(c1)no[n+]2[O-])c1ccc(O)cc1`, the MIC with Staphylococcus aureus [1] stood at 26.2 µg/mL (≈ 87.8 µM); with Staphylococcus aureus [2], 26.2 µg/mL (≈ 87.8 µM); in the assay with Staphylococcus aureus [3] it was 26.2 µg/mL (≈ 87.8 µM); with Staphylococcus aureus [4] it was 20 µg/mL (≈ 67.1 µM); against Staphylococcus aureus [5], 20 µg/mL (≈ 67.1 µM); against Staphylococcus aureus [6], 20 µg/mL (≈ 67.1 µM).
As for `O=C(N/N=C/c1ccc2c(c1)no[n+]2[O-])c1ccc(F)cc1`, the minimum inhibitory concentration (MIC) came out at 14.6 µg/mL (≈ 48.6 µM) against Staphylococcus aureus [1]; 14.6 µg/mL (≈ 48.6 µM) against Staphylococcus aureus [2]; 14.6 µg/mL (≈ 48.6 µM) against Staphylococcus aureus [3]; 10 µg/mL (≈ 33.3 µM) against Staphylococcus aureus [4]; 10 µg/mL (≈ 33.3 µM) against Staphylococcus aureus [5]; 10 µg/mL (≈ 33.3 µM) against Staphylococcus aureus [6].
Turning to `O=C(N/N=C/c1ccc2c(c1)no[n+]2[O-])c1ccc(I)cc1`, the minimal inhibitory concentration (MIC) in the assay on Staphylococcus aureus [1] was found to be 23.6 µg/mL (≈ 57.8 µM); against Staphylococcus aureus [2], 23.6 µg/mL (≈ 57.8 µM); in the assay on Staphylococcus aureus [3] it was 23.6 µg/mL (≈ 57.8 µM); with Staphylococcus aureus [4] it was 20 µg/mL (≈ 49 µM); against Staphylococcus aureus [5], 20 µg/mL (≈ 49 µM); in the assay on Staphylococcus aureus [6] it was 20 µg/mL (≈ 49 µM).
Turning to `O=C(N/N=C/c1ccc2c(c1)no[n+]2[O-])c1ccc(C(F)(F)F)cc1`, the MIC in the assay with Staphylococcus aureus [1] worked out at 13.1 µg/mL (≈ 37.4 µM); in the assay on Staphylococcus aureus [2], 13.1 µg/mL (≈ 37.4 µM); against Staphylococcus aureus [3], 13.1 µg/mL (≈ 37.4 µM); with Staphylococcus aureus [4] it was 10 µg/mL (≈ 28.6 µM); against Staphylococcus aureus [5], 10 µg/mL (≈ 28.6 µM); with Staphylococcus aureus [6], 10 µg/mL (≈ 28.6 µM).
With `COc1ccc(C(=O)N/N=C/c2ccc3c(c2)no[n+]3[O-])cc1`, the minimal inhibitory concentration (MIC) in the assay on Staphylococcus aureus [1] is 16.2 µg/mL (≈ 51.9 µM); in the assay on Staphylococcus aureus [2] it was 16.2 µg/mL (≈ 51.9 µM); in the assay with Staphylococcus aureus [3], 16.2 µg/mL (≈ 51.9 µM); against Staphylococcus aureus [4] it was 10 µg/mL (≈ 32 µM); in the assay on Staphylococcus aureus [5] it was 10 µg/mL (≈ 32 µM); against Staphylococcus aureus [6] it was 10 µg/mL (≈ 32 µM).
Turning to `CN(C)c1ccc(C(=O)N/N=C/c2ccc3c(c2)no[n+]3[O-])cc1`, the minimum inhibitory concentration (MIC) against Staphylococcus aureus [4], in the assay on Staphylococcus aureus [5] and in the assay with Staphylococcus aureus [6] was greater than 80 µg/mL throughout.
Regarding `NS(=O)(=O)c1ccc(C(=O)N/N=C/c2ccc3c(c2)no[n+]3[O-])cc1`, the minimum inhibitory concentration (MIC) in the assay with Staphylococcus aureus [4], against Staphylococcus aureus [5] and in the assay on Staphylococcus aureus [6] was greater than 80 µg/mL throughout.
For the molecule `CC1(C)S[C@@H]2[C@H](NC(=O)[C@H](N)c3ccccc3)C(=O)N2[C@H]1C(=O)O` [AMPICILLIN], it took 0.1 µg/mL (≈ 0.286 µM) to inhibit growth against Staphylococcus aureus [7] (MIC).
As to `O=C(N[C@H](CO)[C@H](O)c1ccc([N+](=O)[O-])cc1)C(Cl)Cl` [CHLORAMPHENICOL], the MIC in the assay with Staphylococcus aureus [7] amounted to 2 µg/mL (≈ 6.19 µM); with Staphylococcus aureus [8] it was 32 µg/mL (≈ 99 µM); with Staphylococcus aureus [9], 32 µg/mL (≈ 99 µM).

The values are drawn from ChEMBL document CHEMBL1153439, “Design, synthesis, antimicrobial activity and molecular modeling studies of novel benzofuroxan derivatives against Staphylococcus aureus” (2009).
